Assay results from ChEMBL document CHEMBL4270544, “Design, synthesis and biological evaluation of a novel tubulin inhibitor 7a3 targeting the colchicine binding site” (Eur J Med Chem, 2018).
Active and inactive are the calls of the source. The rule behind the calls is not given here.

Tests used:
[1] = tested on: MDA-MB-231; assay: Antiproliferative activity against human MDA-MB-231 cells after 72 hrs by CCK8 assay; type: functional, cell-based; conditions: MDA-MB-231, 72 h
Outline: (§1)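 CCK-8 proliferation assay with CA-4 as positive control. IC50 is the concentration giving 50% inhibition of proliferation. Mean ± SEM from three independent experiments.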

[2] = tested on: SK-OV-3; assay: Antiproliferative activity against human SKOV3 cells after 72 hrs by CCK8 assay; type: functional, cell-based; conditions: SK-OV-3, 72 h; outline: as §1
[3] = tested on: HeLa; assay: Antiproliferative activity against human HeLa cells after 72 hrs by CCK8 assay; type: functional, cell-based; outline: as §1
[4] = tested on: CT26; assay: Antiproliferative activity against mouse CT26 cells after 72 hrs by CCK8 assay; type: functional, cell-based; conditions: CT26, 72 h; outline: as §1
[5] = tested on: MCF7; assay: Antiproliferative activity against human MCF7 cells after 72 hrs by CCK8 assay; type: functional, cell-based; conditions: MCF7, 72 h; outline: as §1
[6] = tested on: A549; assay: Antiproliferative activity against human A549 cells after 72 hrs by CCK8 assay; type: functional, cell-based; conditions: A549, 72 h; outline: as §1
[7] = tested on: SK-OV-3; assay: Antimigratory activity against human SKOV3 cells assessed as wound closure at 80 nM after 24 hrs by microscopy based scratch wound assay (reference value: 79.5 +/- 2.8%); type: functional
[8] = tested on: SK-OV-3; assay: Antimigratory activity against human SKOV3 cells assessed as wound closure at 160 nM after 24 hrs by microscopy based scratch wound assay (reference value: 79.5 +/- 2.8%); type: functional
[9] = tested on: SK-OV-3; assay: Antimigratory activity against human SKOV3 cells assessed as number of migrated cells at 100 nM after 24 hrs by crystal violet staining based transwell migration assay (reference value: 49.3 to 50.7); type: functional
[10] = tested on: SK-OV-3; assay: Antimigratory activity against human SKOV3 cells assessed as number of migrated cells at 50 nM after 24 hrs by crystal violet staining based transwell migration assay (reference value: 49.3 to 50.7); type: functional
[11] = species: Bos taurus; assay: Inhibition of bovine MAP-rich tubulin polymerization at 10 uM measured every 1 min for 30 mins relative to control
Outline: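 Purified tubulin polymerization followed at 37 °C by absorbance at 340 nm, read every 1 min for 30 min. Test concentrations 2.5, 10 and 40 µM. CA-4 at 10 µM served as positive control and DMSO (1%, v/v) as vehicle. Polymerization is expressed relative to the vehicle group.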

[12] = tested on: SK-OV-3; assay: Antimigratory activity against human SKOV3 cells assessed as number of migrated cells at 25 nM after 24 hrs by crystal violet staining based transwell migration assay (reference value: 49.3 to 50.7); type: functional

| Structure (SMILES) | IC50 [1] [nM] | IC50 [2] [nM] | further results |
| --- | --- | --- | --- |
| COc1ccc(-c2c(-c3cc(OC)c(OC)c(OC)c3)nn(-c3ccc(F)cc3)c2N)cc1 | 33700 | 28900 | – |
| COc1cc(-c2nn(C(C)(C)C)c(N)c2-c2ccc(SC)cc2)cc(OC)c1OC | 20800 | 24200 | – |
| COc1ccc(-c2cnn(C)c2-c2cc(OC)c(OC)c(OC)c2)cc1F | 57 | 66 | IC50 [3]: 112 nM; IC50 [4]: 151 nM; IC50 [5]: 113 nM; IC50 [6]: 187 nM |
| COc1ccc(-c2cn(C)nc2-c2cc(OC)c(OC)c(OC)c2)cc1F | 41 | 55 | IC50 [3]: 28.8 nM; IC50 [4]: 58.7 nM; IC50 [5]: 37.2 nM; IC50 [6]: 141 nM |
| COc1cc(-c2nn(-c3ccc(F)cc3)c(N)c2-c2ccc(SC)cc2)cc(OC)c1OC | 22900 | 7370 | – |
| CCOc1ccc(-c2c(-c3cc(OC)c(OC)c(OC)c3)nn(-c3ccc(F)cc3)c2N)cc1 | 1660 | 2830 | – |
| COc1ccc(-n2nc(-c3cc(OC)c(OC)c(OC)c3)c(-c3ccc(SC)cc3)c2N)cc1 | 7050 | 14000 | – |
| COc1cc(-c2c(-c3ccc(SC)cc3)cnn2C)cc(OC)c1OC | 41 | 52 | – |
| COc1cc(-c2nn(C)cc2-c2ccc(SC)cc2)cc(OC)c1OC | 307 | 155 | – |
| COc1ccc(-c2c(-c3cc(OC)c(OC)c(OC)c3)nn(C)c2N)cc1F | 36400 | 31800 | – |
| CCOc1ccc(-c2c(-c3cc(OC)c(OC)c(OC)c3)nn(C)c2N)cc1 | 490 | 338 | – |
| COc1ccc(-n2nc(-c3cc(OC)c(OC)c(OC)c3)c(-c3ccc(OC)c(F)c3)c2N)cc1 | 18400 | 14700 | – |
| COc1ccc(-c2c(-c3cc(OC)c(OC)c(OC)c3)nn(C(C)(C)C)c2N)cc1 | 31300 | 40300 | – |
| COc1ccc(-c2c(-c3cc(OC)c(OC)c(OC)c3)nn(-c3ccc(OC)cc3)c2N)cc1 | 15900 | 19000 | – |
| CCOc1ccc(-c2c(-c3cc(OC)c(OC)c(OC)c3)nn(C(C)(C)C)c2N)cc1 | 2570 | 1120 | – |
| COc1ccc(-c2c(-c3cc(OC)c(OC)c(OC)c3)nn(C)c2N)cc1 | 31100 | 16300 | – |
| COc1ccc(-c2c(-c3cc(OC)c(OC)c(OC)c3)nn(-c3ccc(F)cc3)c2N)cc1F | 24600 | 33200 | – |
| COc1ccc(-c2cnn(C)c2-c2cc(OC)c(OC)c(OC)c2)cc1 | 74 | 69 | – |
| COc1cc(-c2nn(C)c(N)c2-c2ccc(SC)cc2)cc(OC)c1OC | 748 | 438 | – |
| CCOc1ccc(-c2c(-c3cc(OC)c(OC)c(OC)c3)nn(-c3ccc(OC)cc3)c2N)cc1 | 2010 | 1210 | – |
| CCOc1ccc(-c2cnn(C)c2-c2cc(OC)c(OC)c(OC)c2)cc1 | 72 | 43 | IC50 [3]: 93.1 nM; IC50 [4]: 165 nM; IC50 [5]: 39.9 nM; IC50 [6]: 99 nM |
| COc1ccc(-c2c(-c3cc(OC)c(OC)c(OC)c3)nn(C(C)(C)C)c2N)cc1F | 29500 | 16900 | – |
| COc1ccc(/C=C\c2cc(OC)c(OC)c(OC)c2)cc1O [COMBRETASTATIN A4] | 4.5 | 5.9 | Activity [7]: 41.9%; Activity [8]: 29.2%; Activity [9]: 18.3; Activity [10]: 20.7; inhibition [11]: Active; IC50 [3]: 14.2 nM; IC50 [4]: 45.1 nM; IC50 [5]: 39.1 nM; Activity [12]: 26.3; IC50 [6]: 94.3 nM |
| COc1ccc(-c2cn(C)nc2-c2cc(OC)c(OC)c(OC)c2)cc1 | 166 | 89 | – |
